Results collected from several papers.
Compare with care: the assays were run in different laboratories. ≈ marks a conversion by molar mass, not a printed value.
Organism: Candida albicans
Observed: microbial growth

With `Cc1ccccc1NC(=O)C=Cc1ccc(O)c(O)c1` the MIC was 32 µg/mL (≈ 119 µM) (broth dilution; SC5314).
`N#Cc1c(-c2ccc(OCc3ccccc3)cc2)c(C(N)=S)c(N)n(N)c1=O` has an inhibition zone of 10 mm (well diffusion; ATCC10231; 500 µg/mL).
With `O=C(C=Cc1ccc(O)c(O)c1)OCCc1ccccc1` the MIC was 8 µg/mL (≈ 28.1 µM) (broth dilution; SC5314).
With `CC(=O)N1CCN(c2ccc(OCC3COC(Cn4ccnc4)(c4ccc(Cl)cc4Cl)O3)cc2)CC1` (centres unmarked) the inhibition zone was 24 mm (well diffusion; ATCC10231; 500 µg/mL).
The MIC of `O=C1C(Br)=C(Br)C(=O)c2ccccc21` is reported as 3.12 µg/mL (≈ 9.89 µM) (broth dilution; ATCC60193; 24 h).
The MIC of `Cc1nn(-c2ccccc2)c2c1C(c1ccc(O)cc1)N(C(=O)c1ccncc1)N2` (centres unmarked) is reported as 64 µg/mL (≈ 161 µM) (MTCC183).
`OC(Cn1cncn1)(Cn1cncn1)c1ccc(F)cc1F` gave an MIC of 0.25 µg/mL (≈ 0.816 µM) (broth dilution; SC5314).
`Cc1c(C(N)=O)c(N)n(N)c(=O)c1C#N` has an inhibition zone of 12 mm (well diffusion; ATCC10231; 500 µg/mL).
For `CC(C)=CCCC(C)=CC1c2c(C)nn(-c3ccccc3)c2NN1C(=O)c1ccncc1` (centres unmarked), the MIC was 32 µg/mL (≈ 74.8 µM) (MTCC183).
With `OC(Cn1cncn1)(Cn1cncn1)c1ccc(F)cc1F` the MIC50 was 0.8 µM (≈ 0.245 µg/mL) (broth dilution; SC5314; 48 h).
`COc1ccc(C2c3c(C)nn(-c4ccccc4)c3NN2C(=O)c2ccncc2)cc1` (centres unmarked) gave an MIC of 16 µg/mL (≈ 38.9 µM) (MTCC183).
For `CC(=O)Oc1ccc(-c2c(C(N)=O)c(N)n(N)c(=O)c2C#N)cc1`, the inhibition zone was 12 mm (well diffusion; ATCC10231; 500 µg/mL).
For `Cc1nn(-c2ccccc2)c2c1C(c1ccc(N(C)C)cc1)N(C(=O)c1ccncc1)N2` (centres unmarked), the MIC was 32 µg/mL (≈ 75.4 µM) (MTCC183).
The MIC of `O=C(C=Cc1ccc(O)c(O)c1)Oc1ccccc1` is reported as 32 µg/mL (≈ 125 µM) (broth dilution; SC5314).
`CN(C)c1ccc(-c2c(C(N)=O)c(N)n(N)c(=O)c2C#N)cc1` gave an inhibition zone of 12 mm (well diffusion; ATCC10231; 500 µg/mL).
For `CC1CCC(C(C)C)C(OC(=O)C=Cc2ccc(O)c(O)c2)C1` (centres unmarked), the MIC was 8 µg/mL (≈ 25.1 µM) (broth dilution; SC5314).
`Cc1nn(-c2ccccc2)c2c1C(c1ccc(Cl)cc1)N(C(=O)c1ccncc1)N2` (centres unmarked) has an MIC of 0.25 µg/mL (≈ 0.601 µM) (MTCC183).
